How the values were obtained:
Settings in all cases: stereoisomer not certain
[1] = tested on: O51V1 L36F N51T G96W
How it was run: (§1)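 Values were gathered from published papers (main text and supplementary material), with extra details requested from the original authors when needed, and checked for typos and inconsistencies. Each receptor–molecule pair is called responsive (active) if the original authors judged the measured signal statistically different from baseline, and non-responsive (inactive) otherwise. Assay methods varied by source, often transient mammalian cell-line luciferase assays. Recorded details include cell line, G-protein, co-transfected protein and tags.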

[2] = tested on: O52A1
Sequence of O52A1 (as listed by the source): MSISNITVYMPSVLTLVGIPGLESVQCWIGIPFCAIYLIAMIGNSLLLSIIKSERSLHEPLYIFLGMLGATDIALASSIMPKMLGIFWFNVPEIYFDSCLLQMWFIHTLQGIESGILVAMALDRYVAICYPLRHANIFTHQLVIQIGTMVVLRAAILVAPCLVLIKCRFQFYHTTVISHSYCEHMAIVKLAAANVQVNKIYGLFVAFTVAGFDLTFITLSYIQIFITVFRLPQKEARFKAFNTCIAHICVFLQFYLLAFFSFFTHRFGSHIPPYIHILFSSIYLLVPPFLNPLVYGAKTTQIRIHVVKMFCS
How it was run: as §1

[3] = tested on: O52B6 V288I
Sequence of O52B6 V288I (as listed by the source, stated change not applied): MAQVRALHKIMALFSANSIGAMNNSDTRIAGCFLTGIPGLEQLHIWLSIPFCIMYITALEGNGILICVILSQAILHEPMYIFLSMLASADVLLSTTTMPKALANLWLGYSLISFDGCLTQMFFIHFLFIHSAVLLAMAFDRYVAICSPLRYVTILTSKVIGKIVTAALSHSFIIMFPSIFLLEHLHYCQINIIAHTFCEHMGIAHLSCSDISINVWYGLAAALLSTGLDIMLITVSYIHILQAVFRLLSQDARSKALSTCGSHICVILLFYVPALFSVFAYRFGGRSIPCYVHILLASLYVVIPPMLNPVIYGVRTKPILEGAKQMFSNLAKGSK
How it was run: as §1

[4] = tested on: O52E2 R264C
Sequence of O52E2 R264C (as listed by the source, stated change not applied): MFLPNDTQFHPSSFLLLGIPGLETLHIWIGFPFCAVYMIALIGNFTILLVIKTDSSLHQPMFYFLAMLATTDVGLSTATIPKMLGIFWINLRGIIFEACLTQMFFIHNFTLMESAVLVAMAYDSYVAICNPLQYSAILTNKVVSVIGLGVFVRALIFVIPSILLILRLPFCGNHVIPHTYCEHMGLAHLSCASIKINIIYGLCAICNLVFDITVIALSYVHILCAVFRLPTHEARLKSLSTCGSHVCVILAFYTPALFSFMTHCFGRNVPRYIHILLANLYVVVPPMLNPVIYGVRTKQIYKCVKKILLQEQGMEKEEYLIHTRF
How it was run: as §1

[5] = tested on: O52E4
Sequence of O52E4 (as listed by the source): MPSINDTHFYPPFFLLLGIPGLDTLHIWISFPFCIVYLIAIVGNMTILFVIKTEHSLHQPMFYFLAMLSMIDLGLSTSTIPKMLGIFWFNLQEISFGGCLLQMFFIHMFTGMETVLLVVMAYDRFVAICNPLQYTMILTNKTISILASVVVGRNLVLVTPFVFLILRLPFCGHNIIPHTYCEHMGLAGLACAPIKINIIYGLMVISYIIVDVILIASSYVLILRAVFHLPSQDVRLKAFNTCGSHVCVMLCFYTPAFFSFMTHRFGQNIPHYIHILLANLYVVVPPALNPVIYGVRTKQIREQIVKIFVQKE
How it was run: as §1

[6] = tested on: O52E5
Sequence of O52E5 (as listed by the source): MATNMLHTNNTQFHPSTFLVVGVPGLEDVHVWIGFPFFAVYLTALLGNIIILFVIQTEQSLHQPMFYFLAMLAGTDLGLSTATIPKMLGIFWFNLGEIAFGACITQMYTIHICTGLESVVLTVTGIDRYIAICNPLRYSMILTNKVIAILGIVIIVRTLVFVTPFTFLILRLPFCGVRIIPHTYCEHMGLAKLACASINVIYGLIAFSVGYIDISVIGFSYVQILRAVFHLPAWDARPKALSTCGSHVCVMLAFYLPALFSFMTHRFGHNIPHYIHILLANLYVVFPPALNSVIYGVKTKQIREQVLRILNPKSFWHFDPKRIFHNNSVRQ
How it was run: as §1

[7] = tested on: O52E8
Sequence of O52E8 (as listed by the source): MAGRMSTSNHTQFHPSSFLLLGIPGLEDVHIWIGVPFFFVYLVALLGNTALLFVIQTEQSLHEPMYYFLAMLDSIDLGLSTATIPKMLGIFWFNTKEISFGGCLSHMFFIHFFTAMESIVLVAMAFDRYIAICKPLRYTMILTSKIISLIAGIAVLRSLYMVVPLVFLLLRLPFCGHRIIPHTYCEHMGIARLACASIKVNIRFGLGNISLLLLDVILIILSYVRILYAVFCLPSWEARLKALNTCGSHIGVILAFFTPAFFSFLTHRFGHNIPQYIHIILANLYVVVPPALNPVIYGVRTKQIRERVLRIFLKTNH
How it was run: as §1

[8] = tested on: O52H1 A89T H130R C242R
How it was run: as §1

[9] = tested on: O52H1 H130R C242R
How it was run: as §1

[10] = tested on: O52H1
Sequence of O52H1 (as listed by the source): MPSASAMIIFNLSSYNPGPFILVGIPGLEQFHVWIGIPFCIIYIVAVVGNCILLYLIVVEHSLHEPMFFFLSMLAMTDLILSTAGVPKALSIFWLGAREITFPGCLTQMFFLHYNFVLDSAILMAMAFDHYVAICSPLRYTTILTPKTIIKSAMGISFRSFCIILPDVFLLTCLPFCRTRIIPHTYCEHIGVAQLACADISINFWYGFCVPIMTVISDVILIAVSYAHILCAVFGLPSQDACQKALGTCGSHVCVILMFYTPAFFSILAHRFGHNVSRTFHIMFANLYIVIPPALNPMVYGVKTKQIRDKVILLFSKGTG
How it was run: as §1

[11] = tested on: O52I2 I74L
Sequence of O52I2 I74L (as listed by the source, stated change not applied): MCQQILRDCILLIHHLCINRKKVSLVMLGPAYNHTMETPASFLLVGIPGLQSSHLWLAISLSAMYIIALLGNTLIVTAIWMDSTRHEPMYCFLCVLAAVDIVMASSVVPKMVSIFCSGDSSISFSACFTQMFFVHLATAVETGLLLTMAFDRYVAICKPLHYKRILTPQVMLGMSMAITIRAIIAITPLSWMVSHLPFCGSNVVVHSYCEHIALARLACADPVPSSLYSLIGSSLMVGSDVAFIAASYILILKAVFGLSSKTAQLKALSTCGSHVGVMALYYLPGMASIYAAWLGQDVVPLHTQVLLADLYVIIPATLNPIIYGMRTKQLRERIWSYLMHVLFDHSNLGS
How it was run: as §1

[12] = tested on: O52J3 T77A V128I Q141L
How it was run: as §1

[13] = tested on: O52K1 A119T A149T
How it was run: as §1

[14] = tested on: O52K1 Q52R
Sequence of O52K1 Q52R (as listed by the source, stated change not applied): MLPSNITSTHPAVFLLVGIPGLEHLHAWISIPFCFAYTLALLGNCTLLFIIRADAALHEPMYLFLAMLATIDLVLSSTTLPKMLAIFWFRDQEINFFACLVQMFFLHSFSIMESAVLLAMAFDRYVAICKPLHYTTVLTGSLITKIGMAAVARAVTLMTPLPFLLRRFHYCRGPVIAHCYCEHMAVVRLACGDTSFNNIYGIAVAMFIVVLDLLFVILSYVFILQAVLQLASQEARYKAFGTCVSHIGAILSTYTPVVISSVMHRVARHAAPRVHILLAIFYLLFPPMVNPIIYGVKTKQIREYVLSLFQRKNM
How it was run: as §1

[15] = tested on: O52L1
Sequence of O52L1 (as listed by the source): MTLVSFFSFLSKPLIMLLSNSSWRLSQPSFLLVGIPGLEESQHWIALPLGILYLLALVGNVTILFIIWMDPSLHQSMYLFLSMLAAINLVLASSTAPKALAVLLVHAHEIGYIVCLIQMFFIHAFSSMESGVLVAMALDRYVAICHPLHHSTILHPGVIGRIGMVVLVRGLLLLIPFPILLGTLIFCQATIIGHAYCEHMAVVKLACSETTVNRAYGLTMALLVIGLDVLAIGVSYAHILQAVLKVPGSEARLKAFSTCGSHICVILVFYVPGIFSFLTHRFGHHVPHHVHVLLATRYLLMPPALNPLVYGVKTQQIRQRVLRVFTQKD
How it was run: as §1

[16] = tested on: O52M1 S305R
Sequence of O52M1 S305R (as listed by the source, stated change not applied): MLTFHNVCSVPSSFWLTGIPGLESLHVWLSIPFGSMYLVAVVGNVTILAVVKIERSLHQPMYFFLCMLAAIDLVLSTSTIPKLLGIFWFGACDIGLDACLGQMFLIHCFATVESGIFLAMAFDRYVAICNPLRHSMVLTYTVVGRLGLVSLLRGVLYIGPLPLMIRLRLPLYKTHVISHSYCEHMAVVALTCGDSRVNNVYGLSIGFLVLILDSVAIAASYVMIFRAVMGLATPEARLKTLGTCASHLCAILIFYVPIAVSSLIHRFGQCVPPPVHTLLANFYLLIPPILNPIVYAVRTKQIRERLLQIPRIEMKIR
How it was run: as §1

[17] = tested on: O52N1 R167C F247I
How it was run: as §1

[18] = tested on: O52N2 S249A H264R
How it was run: as §1

[19] = tested on: O52W1 H239R L254Q
How it was run: as §1

[20] = tested on: O56A3
Sequence of O56A3 (as listed by the source): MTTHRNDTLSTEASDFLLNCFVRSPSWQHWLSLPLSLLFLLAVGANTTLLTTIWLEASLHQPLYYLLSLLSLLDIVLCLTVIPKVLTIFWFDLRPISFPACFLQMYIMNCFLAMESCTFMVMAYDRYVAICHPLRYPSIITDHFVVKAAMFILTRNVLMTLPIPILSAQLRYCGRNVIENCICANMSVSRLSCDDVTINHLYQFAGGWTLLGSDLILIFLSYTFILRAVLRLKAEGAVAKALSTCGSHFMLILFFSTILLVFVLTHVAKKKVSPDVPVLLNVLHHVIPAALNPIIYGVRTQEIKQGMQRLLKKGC
How it was run: as §1

Measured: odorant receptor agonist call

C=CCOC(=O)Cc1ccccc1
inactive: all assays above

Cc1c([N+](=O)[O-])c(C)c([N+](=O)[O-])c(C(C)(C)C)c1[N+](=O)[O-]
inactive: [7] | [10]

Source: the M2OR odorant receptor database
